# ChEMBL document CHEMBL1126267, “A novel synthesis and potent antiinflammatory activity of 4-hydroxy-2(1H)-oxo-1-phenyl-1,8-naphthyridine-3-carboxamides” (1992)
# Experiments:
# Assay type in all cases: functional
# Conditions in all cases: route oral
# Rattus norvegicus [1] = test: Antiinflammatory activity on Carrageenan rat's paw edema(CPE) after peroral administration of 100 mg/kg dose with control swelling of 68.1%
# Rattus norvegicus [2] = test: Inhibition of Zymosan-induced rat's paw edema(ZPE) after peroral administration of 100 mg/kg dose.
# In short: (§1)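 Male Wistar rats (about 150 g) were dosed orally with compound suspended in 5% arabic gum, 1 h before a subplantar hind-paw injection of 0.1 mL saline. The irritant was 1% zymosan for 33 or 1% λ-carrageenin for 34. Paw volume was measured by plethysmograph before dosing and at 4 h (zymosan) or 3 h (carrageenin). Swelling is relative to initial volume, as mean ± SEM. % inhibition is versus the control group's mean swelling.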
# Rattus norvegicus [3] = test: Inhibition of carrageenan-induced rat's paw edema (CPE) after peroral administration of 100 mg/kg dose.; in short: as §1
# Rattus norvegicus [4] = test: Compound was tested for the inhibition of rat reversed passive Arthus pleurisy after peroral administration of 100 mg/kg dose at 0.62 mL of exudate volume with 0.54 mL of control (injected intrapleurally)
# In short: (§2)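 Male Wistar rats (about 250 g) were given compound orally before the antiserum. Under ether anesthesia, 0.2 mL rabbit anti-egg albumin antiserum was injected intrapleurally. After 30 min, egg albumin (15 mg/100 g body weight in 0.1 mL saline) was given iv. Rats were killed 4.5 h later and the thoracic cavity was rinsed with 5 mL saline. Exudate volume and infiltrated cell number were measured, with inhibition % versus controls as mean ± SEM.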
# Rattus norvegicus [5] = test: Compound was tested for the inhibition of rat reversed passive Arthus pleurisy after peroral administration of 100 mg/kg dose at 3.43+/-0.11*10e6 no of cells with 3.62*10e6 cells of control
# In short: (§3)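 Male Wistar rats (about 250 g) under ether received 0.2 mL rabbit anti-egg-albumin antiserum intrapleurally. Thirty min later they got 15 mg EA/100 g body weight in 0.1 mL saline iv. Compounds were given orally beforehand. Rats were killed 4.5 h after induction and the thoracic cavity rinsed with 5 mL saline. Exudate volume and infiltrated cell count were read as mean ± SE. % inhibition is versus control.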
# Rattus norvegicus [6] = test: Antiinflammatory activity on Zymosan-induced rat's paw edema(ZPE) after peroral administration of 100 mg/kg dose with control swelling of 62.0%
# In short: (§4)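 Male Wistar rats weighing about 150 g were dosed orally with compound suspended in 5% arabic gum. 1 h later, 1% zymosan in 0.1 mL saline was injected subplantarly into the hind paw. Paw volume was measured by plethysmograph before dosing and 4 h after zymosan, with edema as the volume difference. Inhibition % was derived from mean swelling versus the control group.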
# Rattus norvegicus [7] = test: Compound was tested for the inhibition of rat reversed passive Arthus pleurisy after peroral administration of 100 mg/kg dose at 3.74*10e6 no of cells with 7.4*10e6 cells of control; in short: as §3
# Rattus norvegicus [8] = test: Antiinflammatory activity on Carrageenan rat's paw edema(CPE) after peroral administration of 100 mg/kg dose with control swelling of 64.2%
# Rattus norvegicus [9] = test: Antiinflammatory activity on Zymosan-induced rat's paw edema(ZPE) after peroral administration of 100 mg/kg dose with control swelling of 71.7%; in short: as §4
# Rattus norvegicus [10] = test: Compound was tested for the inhibition of rat reversed passive Arthus pleurisy after peroral administration of 100 mg/kg dose at 0.64 mL of exudate volume with 0.82 mL of control (injected intrapleurally); in short: as §2
# Rattus norvegicus [11] = test: Antiinflammatory activity on Carrageenan rat's paw edema(CPE) after peroral administration of 100 mg/kg dose with control swelling of 74.7%
# Rattus norvegicus [12] = test: Antiinflammatory activity on Zymosan-induced rat's paw edema(ZPE) after peroral administration of 100 mg/kg dose with control swelling of 62.8%; in short: as §4
# Rattus norvegicus [13] = test: Compound was tested for the inhibition of rat reversed passive Arthus pleurisy after peroral administration of 100 mg/kg dose at 0.8 mL of exudate volume with 0.84 mL of control (injected intrapleurally); in short: as §2
# Rattus norvegicus [14] = test: Compound was tested for the inhibition of rat reversed passive Arthus pleurisy after peroral administration of 100 mg/kg dose at 4.47*10e6 no of cells with 5.72*10e6 cells of control; in short: as §3
# Rattus norvegicus [15] = test: Compound was tested for the inhibition of rat reversed passive Arthus pleurisy after peroral administration of 100 mg/kg dose at 6.01*10e6 no of cells with 7.4*10e6 cells of control; in short: as §3
# Rattus norvegicus [16] = test: Compound was tested for the inhibition of rat reversed passive Arthus pleurisy after peroral administration of 100 mg/kg dose at 0.65 mL of exudate volume with 0.82 mL of control (injected intrapleurally); in short: as §3
smiles,measurement,setting,value
O=C(Nc1ccc(Cl)cc1)c1c(O)c2cccnc2n(-c2ccccc2)c1=O,Swelling,Rattus norvegicus [1],66.4%
same,inhibition in vivo at 100 mg/kg,Rattus norvegicus [2],11.6%
same,inhibition in vivo at 100 mg/kg,Rattus norvegicus [3],2.5%
same,inhibition in vivo at 100 mg/kg,Rattus norvegicus [4],-16.3%
same,inhibition in vivo at 100 mg/kg,Rattus norvegicus [5],18.8%
same,Swelling,Rattus norvegicus [6],54.8%
O=C(NCc1ccncc1)c1c(O)c2cccnc2n(-c2ccccc2)c1=O,inhibition in vivo at 100 mg/kg,Rattus norvegicus [2],10%
same,inhibition in vivo at 100 mg/kg,Rattus norvegicus [3],15.4%
same,inhibition in vivo at 100 mg/kg,Rattus norvegicus [7],49.5%
same,Swelling,Rattus norvegicus [8],54.3%
same,Swelling,Rattus norvegicus [9],64.5%
same,inhibition in vivo at 100 mg/kg,Rattus norvegicus [10],22%
CCOC(=O)c1c(O)c2cccnc2n(-c2ccccc2)c1=O,inhibition in vivo at 100 mg/kg,Rattus norvegicus [2],23.5%
same,inhibition in vivo at 100 mg/kg,Rattus norvegicus [3],15.5%
same,Swelling,Rattus norvegicus [11],63.1%
same,Swelling,Rattus norvegicus [6],47.2%
COc1ccc(NC(=O)c2c(O)c3cccnc3n(-c3ccccc3)c2=O)cc1,Swelling,Rattus norvegicus [1],69.4%
same,inhibition in vivo at 100 mg/kg,Rattus norvegicus [2],0.3%
same,inhibition in vivo at 100 mg/kg,Rattus norvegicus [3],-1.9%
same,Swelling,Rattus norvegicus [12],62.6%
same,inhibition in vivo at 100 mg/kg,Rattus norvegicus [13],5.1%
same,inhibition in vivo at 100 mg/kg,Rattus norvegicus [14],25.4%
O=C(Nc1ccc(Cl)nc1)c1c(O)c2cccnc2n(-c2ccccc2)c1=O,inhibition in vivo at 100 mg/kg,Rattus norvegicus [2],9.2%
same,inhibition in vivo at 100 mg/kg,Rattus norvegicus [3],-4%
same,Swelling,Rattus norvegicus [8],66.8%
same,Swelling,Rattus norvegicus [9],65.1%
same,inhibition in vivo at 100 mg/kg,Rattus norvegicus [15],18.8%
same,inhibition in vivo at 100 mg/kg,Rattus norvegicus [16],20.7%
